Experimental data collected from several papers.
Protocols differ between the studies behind these lines.
Cell line: MRC5
Effect on: cell growth or viability

Compound	method	tested at	time	endpoint	result
CCCCN1C[C@H]2CC[C@@H]3[C@](C)(COC(C)=O)[C@H](OC(C)=O)CC[C@@]3(C)[C@@H]2C[C@@H]1C1=CCOC1=O	ATP luminescence	25 µM	72 h	cell death	-6%
Cc1cn([C@@H]2C[C@H](O)[C@@H](CNC(=O)Nc3ccc(N4CCCCC4)cc3)O2)c(=O)[nH]c1=O	–	–	–	CC50	> 50 µM
COc1ccc(CN2C[C@H]3CC[C@@H]4[C@]5(C)COC(C)(C)O[C@@H]5CC[C@@]4(C)[C@@H]3C[C@@H]2C2=CCOC2=O)cc1	ATP luminescence	25 µM	72 h	cell death	5.1%
Cc1cn([C@@H]2C[C@H](O)[C@@H](CNC(=O)Nc3ccc(OCc4ccccc4)cc3)O2)c(=O)[nH]c1=O	–	–	–	CC50	> 50 µM
COc1c2ccoc2c(OCC=C(C)C)c2oc(=O)ccc12	MTT	–	24 h	IC50	> 100 µM
O=C(C=C[c-]1cccc1)c1ccc[nH]1.[Fe+2].c1cc[cH-]c1	MTT	100 µM	–	viability	~100%
CC(C)=CCC/C(C)=C/COc1ccc2ccc(=O)oc2c1	MTT	–	24 h	IC50	68.9 µM
COC(=O)N[C@H](C(=O)N1CCC[C@H]1c1nc(-c2ccc(-c3ccc(-c4c[nH]c([C@@H]5CCCN5C(=O)[C@@H](NC(=O)OC)C(C)C)n4)cc3)cc2)c[nH]1)C(C)C	–	–	5 days	CC50	29 µM
